# Source: the RNAGym collection of RNA variant scans (doi:10.1126/science.aae0568)
# Fewer inactive variants are shown than the library holds.
# B1: tRNA (parent)
# chain: GUUCCGUUGGCGUAAUGGUAACGCGUCUCCCUCCUAAGGAGAAGACUGCGGGUUCGAGUCCCGUACGGAACG
# Variants of: B1
# Assay: yeast fitness relative to wild type (ratio to wild type); higher = fitter; tRNA-Arg(CCU), competitive growth, 37 C, YPD
# Method in brief: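 A pool of Saccharomyces cerevisiae strains, each with a tRNA-Arg(CCU) gene variant at the native genomic locus, was competed in YPD at 37°C for 24 hours across six parallel replicates. The variants had been chemically synthesised at a 3% per-site mutation rate over 69 sites, and gene amplicons before and after competition were read by 100-nucleotide paired-end sequencing. Darwinian fitness relative to wild type rested on changes in genotype frequencies. Genotypes required ≥ 100 starting reads, and estimates < 0.5 were set to 0.5.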
row,Variant,yeast fitness
1,GUUCCGUUGUCGUAAUGGUAACGCGUCUCCCUCCUAAGGAGAAGACUGCGGGUUCGAGUCCCGUACGGAACG [G10U],0.887
2,GUUACGUUGGCGUGAUGGUAACGUGUCUCCCGCCUAAGGAGUGGACUGCGGGUUCGAGUCCCGUAUGGAACG [C4A A14G C24U U32G A42U A43G C66U],≤ 0.5
3,GUUCCGUUGGCGUAAUGGUAACGCGACUCCCUCCUAAGGAGAAGACUGCGGGUUCGAGUCGCGUACGGAUCG [U26A C61G A70U],0.764
4,GUUCCGUUGGCGUAGUGGUAAUGCGUCUCCCUCCUAAGGAGAAGACUGCGGGUUCGAGUCCCGUACGGAACG [A15G C22U],0.871
5,GUUCCGUUGGCGUAAUGGUAACGCGUCUACCUCCUAAGGAGAAGACUGAGGGUUCGAGUCCAGUAUGGAACG [C29A C49A C62A C66U],≤ 0.5
6,GGUACGUUGGCGUAAUGGUAACGCGUCUCCCUCCUAACGAGAAGACUGCAGGUUCGAGUCCCGUACGGAACG [U2G C4A G38C G50A],0.713
7,GUUCCGUUGGCGUAAUGGUAACGCGUCUCCGUCGUAAGGAGAAGACUGCGGGUUCGCGUCCCGUACGGAACG [C31G C34G A57C],0.685
8,GUUCCGUUGGCGUAAUGGUAACGCGUCUCCUUCCUAAGGAGAAGACUGCAGGUUCGAGUCCCGUACGGAUCG [C31U G50A A70U],0.677
9,GUUCCGUUGGCGUCAUGGUACCGCGUCUCCCUCCUAAGGAGAAGAAUGCGGGUUCGAGUCCCGUACGGAACG [A14C A21C C46A],0.604
10,GUUCCGUUGGAGUGAUGGGAACGCGUCUCCCUCCUAAGGAGACGACUGCGGGAUCGAGUCCAGUAUGGAACG [C11A A14G U19G A43C U53A C62A C66U],≤ 0.5
11,GUUUCGUUGGCGUUAUGGUAACGCGUCUCCCUCCUAAGGAGAAGACUGCGGGUUCGAGUCCCGUACGGAACG [C4U A14U],0.611
12,GUUCCGUUGGCGUAAUGGUAACGCGUCUCCCUCCUAAGGAGAAGACUGAGGGUUCGCGUCCCGUGCGGAACG [C49A A57C A65G],≤ 0.5
13,GCUCCGUUGGCGUAAUGGUAACGCGUCUUCCUCCUAACGAGAUGACUGCGGGGUCGAGUCCCGUACGGAACG [U2C C29U G38C A43U U53G],≤ 0.5
14,GUUCCAUUGGCGUAAUGGUAACGCGUCUCCCUCCUAAGGAGAAGACUGCGGGUUCGAGUACCGUACCGAACG [G6A C60A G67C],0.536
15,GUUCCGUUGGCGUAAUGGUAACGCGUCUCCAUCCUAAGGAGAACACUGCGGGUUCGAGUCCCAUACGGAACG [C31A G44C G63A],≤ 0.5
16,GUUCCGUUGGCGUAAUGGCAACGCGUCUCCCUCCUAAGGAGAAGACUGAGGGUUCGCGUCCCGUACGGAACG [U19C C49A A57C],0.599
17,GUUCCGUUGGCGUAAUGGCAACGCGUCUCCCUCCUAACGAGAAGACUGCGGGUUCGAGUCCGGUACGGAACG [U19C G38C C62G],≤ 0.5
18,GUUCCGUUGGCGUAGUGGUAUCGCGUCUCCCUCCUACGCAGAAGACUGCGGGUUCGUGUCCUGUACGGAACG [A15G A21U A37C G39C A57U C62U],≤ 0.5
19,GUGCCGUUGGCGUAUUGGUAACGCGUCUCCCUCCUGAGGAGAAGACUGCGGGUUCGAGUCCCGUACGGAACG [U3G A15U A36G],≤ 0.5

row,Variant,yeast fitness
1,GUUCCGUUGGCGUAAUGGUAACGCGUCUCCCUCCGAAGGCGAAGACUGCGGGUUCGAGUCCGGUAGGGAACG [U35G A40C C62G C66G],0.539
2,GUUCCGUUGGCGUAAUGGUAACGCGUCUCCCUCCUAAGGAGAAGACUGCGGGUUCGAGUGCCGUAGGGGACG [C60G C66G A69G],0.593
3,GUUCCGUUGGCGUAAUGGCAACGCGUCCCCCUCCUAAGGAGAAGAAUGCGGGUUCGAGUCCCGUACGGACCG [U19C U28C C46A A70C],0.545
4,GUUCCGUUGCCGUAAUGGUAACGCGUCUCCCUCCUAAGCAGAAGACUGCGAGUUCGAGUCCCGUACGGAACG [G10C G39C G51A],≤ 0.5
5,GUUCCGUUGGCGUAAUGGUAACGCGUCUCCCUCCUUAGGAGAAGACUGCGGGUUCGAGUCUCGUACGGAACG [A36U C61U],0.693
6,GUUCCGUUAGCGUAAUGGUAACGCGUCUCCCUCCUAAGGUGAAGACUGCGGGUUCGAGUCCCGUACGGAACG [G9A A40U],1.06
7,GUUCCGUUGGCGUAAUGGUAACGCGUCUCCCUCCUAAGGCGAAGACUGAGGGUUCGAGUCCCGUACGGAACG [A40C C49A],0.668
8,GGUCCGUUGGCGUAAUGGUAACGCGUCUCCCUCCUAAGGAGACGACUGCGGGUUCGAGUCCCGUACGGAACG [U2G A43C],1.07
9,GUUCCGUUGGCGUAAUGGUAACGCGUCUGCCUCCUAAGGCGAAGACUGCGGGUUCGCGUCCCGUACGGAACG [C29G A40C A57C],0.551
10,GUUCCGUUGGCGUGGUGGUAACGCGUCUCCCUCCUAUGGAGAAGACUGCGGGUUUGAGUCCCGUACGGAACG [A14G A15G A37U C55U],≤ 0.5
11,GUUUCGUUGGCCUAAUGGUAACGCGUCGCCCUCCUAAGGAGAAGACUGCGGGUUCGAGUCCGGUACGGAACG [C4U G12C U28G C62G],≤ 0.5
12,GUUCCGUUGGCGUAAUGAUAACGCGUCUCCCUCCUAAGGAGAAGACUGCGGGUUCGAGGCCCGUACGGAACG [G18A U59G],0.776
13,GUUCCGUUGGCGUAAUGGUAACGCGUGUCCCUCCUAAGGAGAAGACUGCGGGUUCGAGUCCCGAACGGAACG [C27G U64A],0.665
14,GUUCCGUUGGCGUAAUGGUAAUGCGUGUCCCUCCUAAGGAGAAGACUGCGGGUUCGAGUCCCGUACGGUACG [C22U C27G A69U],0.508
15,GUUCCGUUGGCGUUGUGGUAACGCGUCUCCCUCCUAAGGAGAAGACUGCGGGUUCGAGUCCCGUACGGAACG [A14U A15G],0.725
16,GCUUCGUUGGCGUAAUGGUAACGCCUCUUCCUCCUAAGGAGAAGACUGCGGGUUCGAGUCCCGUACGAAACG [U2C C4U G25C C29U G68A],≤ 0.5
17,GUUCCGUUGGAGUAAUGGUAACGCGUCUCGCUCCUAAGGAGAAGUCUGCGGGUUCGAGUACUGUACGGAACG [C11A C30G A45U C60A C62U],≤ 0.5
18,GUUCCGUUGGCGUAAUGGUAACCCGUCUCCAUCCUAAGGAGAAGACUGCGGGUUCGAGUCCUGUACGGAGCG [G23C C31A C62U A70G],≤ 0.5
19,GUCCCGUUGGCGUAAUGGUAACGCGUCUCCCUCCUAAGGAGAACAAUGCGGGUUCGAGUCCCGUACGGAACG [U3C G44C C46A],0.672
